These results are taken from ChEMBL document CHEMBL1147572, “Synthesis, SAR, and antitumor properties of diamino-C,N-diarylpyrimidine positional isomers: inhibitors of lysophosphatidic acid acyltransferase-beta” (Bioorg Med Chem Lett, 2004).

Where only a bound is given, the exact number is not on record here.

In one assay the test system is DU-145. The experiment in a line: In vitro inhibitory activity against DU 145 cell line proliferation. It is filed as functional, cell-based. Particulars: Homo sapiens. An outline of the steps:
(§1)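 Cell proliferation measured with a CyQuant fluorescent DNA-dye kit, following the method of an earlier report.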

Assay [1] concerns the target T1, 1-acyl-sn-glycerol-3-phosphate acyltransferase beta (Homo sapiens, UniProt O15120).
T1 sequence (O15120 whole entry): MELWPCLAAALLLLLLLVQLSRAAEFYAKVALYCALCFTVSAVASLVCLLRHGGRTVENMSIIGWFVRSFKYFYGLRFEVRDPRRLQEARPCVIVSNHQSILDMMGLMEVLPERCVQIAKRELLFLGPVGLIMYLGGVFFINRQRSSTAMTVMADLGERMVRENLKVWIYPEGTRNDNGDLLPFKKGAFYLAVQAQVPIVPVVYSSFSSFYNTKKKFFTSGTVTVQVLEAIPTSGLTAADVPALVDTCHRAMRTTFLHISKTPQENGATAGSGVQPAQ
Put plainly: Inhibitory activity against Lysophosphatidic acid acyltransferase-beta expressed in Sf9 insect cell membranes. An outline of the steps:
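LPAAT-β overexpressed in Sf9 insect cell membranes. Enzyme activity read colorimetrically with DTNB (5,5'-dithiobis(2-nitrobenzoic acid)).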

The next assay concerns K562. The experiment in a line: In vitro inhibitory activity against K-562 cell line proliferation. The following applies: Homo sapiens. The assay is classed as functional, cell-based. An outline of the steps: as §1
Assay [2] relates to Lewis lung carcinoma cell line. Put plainly: In vitro inhibitory activity against murine Lewis lung tumor LL2 cell line. The assay is classed as functional, cell-based. Particulars: Mus musculus.
The next assay concerns Mus musculus. The experiment in a line: Tumor growth delay against Lewis lung tumor LL2 cell line at 100 mg/kg q1d*4 intravenously in mice. The following applies: route intravenous.
Assay [3] has as its target T2, 1-acyl-sn-glycerol-3-phosphate acyltransferase alpha (Homo sapiens) (UniProt Q99943).
T2 sequence (whole entry): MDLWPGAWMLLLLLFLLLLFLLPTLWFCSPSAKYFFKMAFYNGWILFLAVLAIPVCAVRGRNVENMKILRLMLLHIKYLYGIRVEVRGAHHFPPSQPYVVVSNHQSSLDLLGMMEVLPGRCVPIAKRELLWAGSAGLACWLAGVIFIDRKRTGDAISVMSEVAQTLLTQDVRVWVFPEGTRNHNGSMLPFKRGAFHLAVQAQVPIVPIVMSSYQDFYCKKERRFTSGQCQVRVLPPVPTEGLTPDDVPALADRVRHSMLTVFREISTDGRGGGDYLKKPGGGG
Put plainly: Inhibitory activity against lysophosphatidic acid acyltransferase-alpha at 40 uM concentration. An outline of the steps:
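LPAAT-α overexpressed in Sf9 insect cell membranes in the same way. Activity read colorimetrically with DTNB. Inhibition recorded at 40 μM.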

For the molecule `CCOc1ccc(Br)cc1-c1cc(Nc2ccc(B(O)O)cc2)nc(N)n1`, the figures for the 50% inhibitory concentration (IC50) (with DU-145; in assay [1]; in the assay with K562) were 500 nM, 91 nM and 200 nM, respectively.
`COc1ccc(Cl)cc1-c1cc(N)nc(Nc2ccc3c[nH]nc3c2)n1`: the IC50 with DU-145 and with K562 was more than 10000 nM throughout.
`Cc1ccc(Cl)cc1-c1cc(Nc2ccc(C(F)(F)F)cc2)nc(N)n1`: the IC50 (as a rule, the point on the concentration scale where inhibition reaches its midpoint) in the assay on DU-145 stood at 230 nM; in assay [1], 140 nM; in assay [2], 160 nM; in the assay with K562, 140 nM. For the same molecule, in the assay with Mus musculus, the TGD amounted to 6 days.
Consider `CCOc1ccc(Br)cc1-c1cc(Nc2ccc(/C(C)=N\OC)cc2)nc(N)n1`, for which the results for the IC50 (in the assay on DU-145; in assay [1]; in the assay with K562) were more than 1000 nM, 970 nM and more than 1000 nM, respectively.
Regarding `COc1ccc(Cl)cc1-c1cc(N)nc(Nc2ccc(Cl)cc2)n1`, the IC50 in the assay with DU-145 was more than 10000 nM; in assay [1], 7000 nM; in the assay on K562, 3000 nM.
Regarding `COc1ccc(Cl)cc1-c1nc(N)cc(Nc2ccc(Br)cc2)n1`, the IC50 in the assay with DU-145 stood at 800 nM; in the assay on K562 it was 150 nM.
Regarding `Cc1ccc(Br)cc1-c1cc(Nc2ccc(Br)cc2)nc(N)n1`, the IC50 with DU-145 was found to be 110 nM; in the assay on K562, 70 nM.
Regarding `CCOc1ccc(Cl)cc1-c1cc(Nc2cccc([N+](=O)[O-])c2)nc(N)n1`, the half-inhibitory concentration (IC50) in the assay with DU-145 was more than 1000 nM; in assay [1] it was 640 nM; with K562 it was 450 nM.
Turning to `CCOc1ccc(Cl)cc1-c1cc(Nc2ccc([N+](=O)[O-])cc2)nc(N)n1`, the IC50 in the assay on DU-145 was 350 nM; in the assay with K562, 180 nM.
For `Cc1ccc(Br)cc1-c1cc(Nc2ccc(Cl)cc2)nc(N)n1`, the IC50 is 100 nM in the assay on DU-145 and 70 nM with K562.
For the molecule `Cc1ccc(Cl)cc1-c1cc(Nc2cccc(Br)c2)nc(N)n1`, the values for the IC50 (in the assay with DU-145; in assay [1]; in the assay with K562) were 400 nM, 610 nM and 200 nM, respectively.
Consider `Cc1ccc(F)cc1-c1cc(Nc2ccc(Cl)cc2)nc(N)n1`, for which the IC50 in the assay with DU-145 is more than 1000 nM; in assay [1] it was 150 nM; in the assay on K562, 250 nM.
For `CCOc1ccc(Br)cc1-c1cc(Nc2ccc(C(=O)O)cc2)nc(N)n1`, the IC50 in assay [1] was 2700 nM.
Turning to `CCOc1ccc(Cl)cc1-c1cc(Nc2ccc(CCCO)cc2)nc(N)n1`, the IC50 in the assay on DU-145 and in the assay on K562 was more than 1000 nM in each case.
As for `Nc1nc(Nc2ccc(Cl)cc2)cc(-c2cc(Br)ccc2O)n1`, the IC50 with DU-145 and in the assay on K562 was more than 1000 nM in each case.
As to `CCOc1ccc(Cl)cc1-c1cc(Nc2ccc3c[nH]nc3c2)nc(N)n1`, the IC50 in the assay with DU-145 was 200 nM; with K562, less than 100 nM.
On to `CCOc1ccc(Br)cc1-c1cc(Nc2ccc(Cl)cc2)nc(N)n1`, for which the figures for the IC50 (in the assay with DU-145; in assay [1]; with K562) were 80 nM, 16 nM and 50 nM, respectively. Further, in assay [3], the inhibition (in general, the percentage by which the read-out fell short of the control) amounted to 50%.
Turning to `CCOc1ccc(Br)cc1-c1cc(Nc2ccc(CC(=O)O)cc2)nc(N)n1`, the IC50 is more than 1000 nM in the assay on DU-145, 210 nM in assay [1] and more than 1000 nM in the assay with K562.
As for `COc1ccc(Cl)cc1-c1nc(N)cc(Nc2ccc3c[nH]nc3c2)n1`, the IC50 in the assay with DU-145 is more than 10000 nM; in the assay on K562 it was 5500 nM.
The matching figures for `Nc1nc(Nc2ccc(Cl)cc2)cc(-c2cc(Cl)ccc2Cl)n1`: 190 nM and less than 100 nM.
For `COc1ccc(Cl)cc1-c1cc(N)nc(Nc2ccc(Br)cc2)n1`, the IC50 with DU-145 was more than 10000 nM; in assay [1] it was 2300 nM; with K562 it was 3000 nM.
For `CCOc1ccc(Br)cc1-c1cc(Nc2ccc(C#N)cc2)nc(N)n1`, the concentration for half-maximal inhibition (IC50) came out at 400 nM in the assay on DU-145, 17 nM in assay [1] and 70 nM in the assay with K562.
As for `Cc1ccc(O)cc1-c1cc(Nc2ccc(Cl)cc2)nc(N)n1`, in assay [1], it took 8300 nM to reach half-maximal inhibition (IC50). This counts as single-digit micromolar.
As to `COc1ccc(Cl)cc1-c1nc(N)cc(Nc2ccc(Cl)cc2)n1`, the IC50 with DU-145 is 5000 nM; in assay [1] it was 7000 nM; in the assay on K562, 750 nM.
Turning to `COc1ccc(Cl)cc1-c1cc(Nc2ccc(Cl)cc2)nc(N)n1`, the results for the IC50 in the assay on DU-145 and in the assay on K562 were 500 nM and 150 nM, respectively.
As to `CCOc1ccc(Br)cc1-c1cc(Nc2ccc(CC(=O)NO)cc2)nc(N)n1`, the IC50 in the assay with DU-145 is more than 1000 nM; in assay [1] it was 400 nM; with K562, more than 1000 nM.
Turning to `Nc1nc(Nc2ccc(Cl)cc2)cc(-c2cc(Cl)ccc2O)n1`, in assay [1], the IC50 was determined as 10000 nM.
Regarding `CCOc1ccc(Cl)cc1-c1cc(Nc2ccc(CO)cc2)nc(N)n1`, the IC50 with DU-145 is 40 nM; in the assay on K562, less than 12 nM.
Regarding `Cc1ccc(Cl)cc1-c1cc(Nc2ccc(Cl)cc2)nc(N)n1`, the IC50 was 120 nM in the assay with DU-145, 22 nM in assay [1] and 60 nM in the assay with K562.
The matching figures for `CCOc1ccc(Br)cc1-c1cc(Nc2ccccc2)nc(N)n1`: more than 1000 nM, 120 nM and 260 nM.
As to `CCOc1ccc(Br)cc1-c1cc(Nc2ccc(C(=O)NO)cc2)nc(N)n1`, the half-maximal inhibitory concentration (IC50) with DU-145 is more than 1000 nM; with K562, 700 nM.
In the case of `CCOc1ccc(Cl)cc1-c1cc(Nc2ccc(CC(=O)O)cc2)nc(N)n1`, the values for the half-inhibitory concentration (IC50) (in the assay on DU-145; in assay [1]; in the assay with K562) were more than 1000 nM, 580 nM and more than 1000 nM, respectively.
`COc1ccc(Cl)cc1-c1cc(Nc2ccc3c[nH]nc3c2)nc(N)n1`: the half-maximal inhibitory concentration (IC50) worked out at 1000 nM in the assay on DU-145 and 250 nM with K562.
`CCOc1ccc(Br)cc1-c1cc(Nc2ccc(C(C)=O)cc2)nc(N)n1`: the results for the 50% inhibitory concentration (IC50) with DU-145 and with K562 were 90 nM and 50 nM, respectively.
Consider `Cc1ccc(Cl)cc1-c1cc(Nc2ccc(Br)cc2)nc(N)n1`, for which the concentration for half-maximal inhibition (IC50) in the assay with DU-145 amounted to 130 nM; in the assay with K562 it was 60 nM.
Turning to `CCOc1ccc(Br)cc1-c1cc(Nc2ccc(/C(C)=N\O)cc2)nc(N)n1`, the values for the IC50 (with DU-145; in assay [1]; with K562) were less than 50 nM, 84 nM and less than 50 nM, respectively.
`CCOc1ccc(Br)cc1-c1cc(Nc2ccc(C(=N)N)cc2)nc(N)n1` yielded an IC50 in assay [1] of more than 5000 nM.
For the molecule `COc1ccc(Cl)cc1-c1cc(Nc2ccc(Br)cc2)nc(N)n1`, the results for the concentration for half-maximal inhibition (IC50) (with DU-145; in assay [1]; with K562) were 250 nM, 28 nM and 150 nM, respectively.
Turning to `CCOc1ccc(Cl)cc1-c1cc(Nc2ccc(CCO)cc2)nc(N)n1`, the results for the half-inhibitory concentration (IC50) with DU-145 and in the assay with K562 were 70 nM and less than 50 nM, respectively.
In the case of `CCOc1ccc(Br)cc1-c1cc(Nc2cccc(C#N)c2)nc(N)n1`, the IC50 is more than 1000 nM in the assay on DU-145, 720 nM in assay [1] and 350 nM with K562.
In the case of `CCOc1ccc(Cl)cc1-c1cc(Nc2ccc(Cl)cc2)nc(N)n1`, the values for the IC50 in the assay with DU-145 and in the assay with K562 were 70 nM and less than 12 nM, respectively.
In the case of `CCOc1ccc(Br)cc1-c1cc(Nc2ccc(C(N)=O)cc2)nc(N)n1`, in assay [1], inhibition was half-maximal at 750 nM (IC50).
